One series deals with HCEpiC and ARPE-19 cells. Nature of the series: Gly-Sar cell viability by MTT assay. Particulars: even at 10 mM; cells not stated at the place (Figure S6). It counts as cell-based.
In series [1] the test system is HCEpiC. The series is described as follows: Flow cytometry uptake mechanism with endocytic inhibitors, HCEpiC. It is filed as cell-based, human. Particulars: inhibitor pre-incubated 30 min, nanocomposites 4 h. The method, boiled down:
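HCEpiC were seeded at 10^5 cells/well in 12-well plates and grown 6 days, with medium refreshed every 2 days. FITC-labeled nanocomposites (2 μg/mL FITC) were then added for 4 h at 37°C. Cells were rinsed twice with cold DPBS, trypsinized, resuspended at 5×10^5–1×10^6 cells/mL and read by flow cytometry at 495/525 nm. Untreated cells served as control; n=3.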
Background: A flow cytometer gives signals particle by particle.

Series [2] deals with ARPE-19 cells. The series is described as follows: Flow cytometry uptake mechanism with endocytic inhibitors, ARPE-19. It counts as cell-based. Conditions: inhibitor pre-incubated 30 min, nanocomposites 4 h. Summed up:
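ARPE-19 cells were seeded at 10^5 cells/well in 12-well plates and grown 5 days, with one medium change. FITC-labeled nanocomposites (4 μg/mL FITC) were then added for 4 h at 37°C in serum-free medium. Cells were rinsed with cold PBS, trypsinized and read by flow cytometry at 495/525 nm. Untreated cells served as control; n=3.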

Series [3] in a line: In vitro drug release, dynamic dialysis method. Conditions: PBS pH 7.4, within 2 h. It counts as physicochemical. The method, boiled down:
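Free drug solution or drug-loaded nanosheet suspension (1 mL, 50 μg drug) was placed in a dialysis bag (MWCO 8–14 kDa) in PBS pH 7.4 at 35°C±0.5°C, shaken at 400 rpm. Samples of 0.5 mL were taken at 10–720 min, filtered through 0.22 μm and replaced with fresh PBS. Drug was quantified by HPLC.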

Series [4] concerns HCEpiC. The series is described as follows: Cellular uptake, inverted fluorescence microscope, HCEpiC. Particulars: 2 μg/mL FITC, 37°C, 1, 2 and 4 h. It is filed as cell-based, human. The method, boiled down: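 HCEpiC were grown in poly-L-lysine-coated flasks (2 μg/cm2) in serum-free corneal epithelial medium with growth supplement, under 5% CO2 at 37°C. They were seeded at 5×10^4 cells/well in 24-well plates and grown 6 days, with medium refreshed every 2 days. Cells were exposed for 1, 2 and 4 h at 37°C to FITC-labeled test nanocomposites, free FITC or polymer–FITC control solution, at 2 μg/mL FITC. They were washed three times with DPBS and imaged by inverted fluorescence microscopy.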

Series [5] deals with ARPE-19 cells. The series is described as follows: Cellular uptake, inverted fluorescence microscope, ARPE-19. It counts as cell-based. Conditions: ARPE-19, 4 μg/mL FITC, 37°C, 1, 2 and 4 h. Summed up:
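ARPE-19 cells were grown in DMEM/F-12 with 10% FBS under 5% CO2 at 37°C. They were seeded at 5×10^4 cells/well in 24-well plates and grown 2 days. Cells were exposed for 1, 2 and 4 h at 37°C to FITC-labeled test nanocomposites, free FITC or polymer–FITC control solution (3.8×10−4% or 0.008% w/v polymer), at 4 μg/mL FITC. They were washed three times with PBS and imaged by inverted fluorescence microscopy.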

Structures can show the parent of a compound that is named as a salt. Square brackets hold non-standard residues; d marks the D form. Peptide text beside a SMILES is read from it. Sar = CNCC(=O)O

For the molecule `CN(CC(=O)O)C(=O)CN` [Gly-Sar] (H-Gly-[Sar]-OH), the “Cytotoxicity (cell viability by MTT)” value in the series on HCEpiC and ARPE-19 cells is recorded as “no cytotoxicity”.
For the molecule `C[C@@H]1[C@H](O)[C@@H](C)/C=C/C=C/CC/C=C/C=C/C=C/C=C/C(O[C@H]2O[C@H](C)[C@@H](O)[C@H](N)[C@@H]2O)CC2O[C@](O)(CC(O)C(O)CCC(O)CC(O)CC(O)CC(=O)O[C@H]1C)CC(O)C2C(=O)O` (stereo partly shown) [Nystatin, nystatin], the “Effect of inhibitor on cellular uptake of FITC-labeled nanocomposites vs control” value (“Effect of inhibitor … vs control” below) with HCEpiC [1] and with ARPE-19 cells [2] was “no significant influence” in each case.
`O=C([O-])c1cc(=O)c2c3nc4ccccc4oc-3cc(=O)c2[nH]1.[Na+]` [PRN solution, Pirenoxine sodium]: the “Cumulative release of PRN” value in series [3] was ~ 100%.
In the case of `N=C(N)NC(=O)c1nc(Cl)c(N)nc1N` [amiloride], the “Effect of inhibitor … vs control” value in the series with HCEpiC [1] and in the series with ARPE-19 cells [2] was “no effect” each time.
For the molecule `CN(C)CCCN1c2ccccc2Sc2ccc(Cl)cc21` [chlorpromazine, chlorpromazine hydrochloride], the “Effect of inhibitor … vs control” value in the series with HCEpiC [1] and in the series with ARPE-19 cells [2] was “significantly decreased” throughout.
Turning to `O=C1OC2(c3ccc(O)cc3Oc3cc(O)ccc32)c2ccc(N=C=S)cc21` [free FITC, fluorescein isothiocyanate (FITC) isomer I], the “Fluorescence of cells (cellular uptake)” value with HCEpiC [4] and in the series on ARPE-19 cells [5] was “negligible fluorescence” in each case.
As to `O=c1c(-c2ccc(O)cc2)coc2cc(O)cc(O)c12` [genistein], the “Effect of inhibitor … vs control” value with HCEpiC [1] and in the series on ARPE-19 cells [2] was “no significant influence” in each case.
For the molecule `OC[C@H]1O[C@@](CO)(O[C@H]2O[C@H](CO)[C@@H](O)[C@H](O)[C@H]2O)[C@@H](O)[C@@H]1O` [hypertonic sucrose, sucrose], the “Effect of inhibitor … vs control” value in the series with HCEpiC [1] and in the series with ARPE-19 cells [2] was “significantly decreased” in each case.
On to `[N-]=[N+]=[N-].[Na+]` [sodium azide], for which the “Effect of inhibitor … vs control” value in the series on HCEpiC [1] and in the series with ARPE-19 cells [2] was “decreased” each time.

These data come from paper PMC5339005 (International Journal of Nanomedicine, 2017).
